The subject of test [1] is DNA. Briefly: Binding affinity to calf thymus DNA in aqueous solution at pH 7.0 by thermal denaturation. It is filed as nucleic-acid assay. Conditions: Bos taurus. Put shortly:
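ct-DNA in sodium cacodylate buffer, pH 7.0, I = 0.05 mol dm^-3, concentration taken as phosphate. Compound added at r[compd]/[ct-DNA] = 0.3. Melting followed by absorbance at 260 nm, with ligand absorbance subtracted and curves normalized. Tm taken as the transition midpoint (first derivative or tangent method). ΔTm = Tm(complex) − Tm(free DNA), averaged over at least two runs.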

For test [2], the system named is HEp-2. Description: Antiproliferative activity against human Hep2 cells after 72 hrs by MTT test. It is filed as functional, cell-based. Conditions: HEp-2, 72 h. Put shortly:
(§1)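 Cells grown as monolayers in DMEM with 10% FBS, 2 mM L-glutamine, penicillin and streptomycin at 37 °C, 5% CO2. Seeded on day 0 at 1 · 10⁴/mL (HeLa, Hep-2, MiaPaCa-2, SW620), 2 · 10⁴/mL (MCF-7) or 3 · 10⁴/mL (WI 38). Five dilutions (10^-8 to 5 · 10^-6 mol/l), 72 h, MTT read-out. Quadruplicate, three experiments. IC50 by linear regression of percentage growth.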
(In general: Tetrazolium dyes change colour on reduction, which living cells bring about.)

Test [3] relates to HeLa. Description: Antiproliferative activity against human HeLa cells after 72 hrs by MTT test. It counts as functional, cell-based. In short, it runs like this: as §1
The test system of test [4] is MIA PaCa-2. Briefly: Antiproliferative activity against human MiaPaCa2 cells after 72 hrs by MTT test. It counts as functional, cell-based. The note with it: MIA PaCa-2, 72 h. In short, it runs like this:
as §1

Test [5] concerns SW-620. Briefly: Antiproliferative activity against human SW620 cells after 72 hrs by MTT test. It is filed as functional, cell-based. Conditions: SW-620, 72 h. Put shortly: as §1
The subject of test [6] is MCF7. Briefly: Antiproliferative activity against human MCF7 cells after 72 hrs by MTT test. The note with it: MCF7, 72 h. It is filed as functional, cell-based. Put shortly: as §1
Test [7] concerns WI-38. Description: Antiproliferative activity against human WI38 cells after 72 hrs by MTT test. It is filed as functional, cell-based. The note with it: WI-38, 72 h. Put shortly:
as §1

Usually IC50 stands for the concentration needed to halve the response being measured. Read a high IC50 as a need for much substance.

The source made the active and inactive calls. No cut-off for these calls is given here.

Consider `NC(=S)N/N=C/c1ccccc1O`, for which the outcome in test [1] was inactive. The IC50 in test [2] was ≥ 5 µM; in test [3], ≥ 5 µM; in test [4], > 5 µM; in test [5], > 5 µM; in test [6] it was ≥ 5 µM; in test [7], ≥ 5 µM.

Turning to `COc1cccc(/C=N/NC(=S)Nc2ccccc2)c1O`, the IC50 is 1.6 µM in test [2]; 1.7 µM in test [3]; 2.5 µM in test [4]; 1.6 µM in test [5]; 3 µM in test [6]; 1.4 µM in test [7].

As for `NC(=S)N/N=C/c1c(O)ccc2ccccc12`, the IC50 in test [2] is 0.2 µM; in test [3] it was 0.2 µM; in test [4], > 5 µM; in test [5], 4.7 µM; in test [6], > 5 µM; in test [7] it was ≥ 5 µM.

Consider `CCN(CC)c1ccc(/C=N/NC(=S)Nc2ccccc2)c(O)c1`, for which the outcome in test [1] was inactive. Moreover, the IC50 in test [2] was 0.3 µM; in test [3] it was 0.7 µM; in test [4] it was 0.2 µM; in test [5], 0.6 µM; in test [6], 1.2 µM; in test [7] it was 0.3 µM.

In the case of `CCN(CC)c1ccc(/C=N/NC(N)=S)c(O)c1`, the IC50 in test [2] is 0.9 µM; in test [3] it was 2 µM; in test [4], > 5 µM; in test [5] it was 3 µM; in test [6], 0.4 µM; in test [7] it was 0.2 µM.

With `Oc1ccccc1/C=N/NC(=S)Nc1ccccc1`, the outcome in test [1] was inactive. For the same molecule, the IC50 was determined as 2.4 µM in test [2]; 1.5 µM in test [3]; 2.4 µM in test [4]; 2 µM in test [5]; 4 µM in test [6]; 1.3 µM in test [7].

The record behind these values is ChEMBL document CHEMBL1157178, “Novel thiosemicarbazone derivatives as potential antitumor agents: Synthesis, physicochemical and structural properties, DNA interactions and antiproliferative activity” (Bioorg Med Chem, 2008).
